Results reported in ChEMBL document CHEMBL1136750, “Synthesis and evaluation of a novel nonsteroidal-specific endothelial cell proliferation inhibitor” (2003).

Legend:
[1] = tested on: HUVEC; assay: IIn vitro inhibition of primary human umbilical vein endothelial cell (HUVEC) proliferation at 0.1 uM; assay type: functional; conditions: values are per cent of control
How it was run: (§1)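 bFGF-stimulated HUVEC proliferation; cells incubated with bFGF alone or with increasing compound concentrations. Cell counts remaining normalized: maximal bFGF response = 100%, wells without bFGF (starved) = 0%. Mean ± SEM, n = 11 or n = 5 depending on experiment.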

[2] = tested on: HUVEC; assay: In vitro inhibition of primary human umbilical vein endothelial cell (HUVEC) proliferation at 0.01 uM; assay type: functional; conditions: values are per cent of control; how it was run: as §1
[3] = tested on: HUVEC; assay: In vitro inhibition of primary human umbilical vein endothelial cell (HUVEC) proliferation at 1 uM; assay type: functional; conditions: values are per cent of control; how it was run: as §1
[4] = tested on: HUVEC; assay: In vitro inhibition of primary human umbilical vein endothelial cell (HUVEC) proliferation at 3 uM; assay type: functional; conditions: values are per cent of control; how it was run: as §1
[5] = tested on: HUVEC; assay: In vitro inhibition of primary human umbilical vein endothelial cell (HUVEC) proliferation at 10 uM; assay type: functional; conditions: values are per cent of control; how it was run: as §1
[6] = target: Estrogen receptor beta (Homo sapiens) (UniProt Q92731); assay: In vitro displacement of 0.5 nM [3H]E2 from human Estrogen receptor beta at 10 uM
Estrogen receptor beta (Homo sapiens), sequence (Q92731 whole entry): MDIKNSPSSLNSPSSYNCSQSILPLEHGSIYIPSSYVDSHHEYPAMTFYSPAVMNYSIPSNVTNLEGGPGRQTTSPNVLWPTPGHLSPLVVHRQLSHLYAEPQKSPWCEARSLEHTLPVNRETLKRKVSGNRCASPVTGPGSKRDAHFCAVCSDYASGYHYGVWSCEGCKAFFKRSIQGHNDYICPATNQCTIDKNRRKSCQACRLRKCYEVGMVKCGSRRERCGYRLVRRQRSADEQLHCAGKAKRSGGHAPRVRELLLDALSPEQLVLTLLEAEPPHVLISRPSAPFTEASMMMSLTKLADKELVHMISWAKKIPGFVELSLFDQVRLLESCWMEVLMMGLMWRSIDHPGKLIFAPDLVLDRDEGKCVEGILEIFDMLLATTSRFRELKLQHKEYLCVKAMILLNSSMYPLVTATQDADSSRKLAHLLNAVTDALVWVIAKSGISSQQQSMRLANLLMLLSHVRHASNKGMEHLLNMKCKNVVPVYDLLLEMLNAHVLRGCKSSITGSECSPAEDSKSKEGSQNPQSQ

SMILES | growth, % of control at 0.1 µM [1] [%] | growth, % of control at 0.01 µM [2] [%] | growth, % of control at 1 µM [3] [%] | growth, % of control at 3 µM [4] [%] | growth, % of control at 10 µM [5] [%] | Binding [6] [%]
COc1ccc2c(c1)oc(=O)c1cc(C(C)=O)ccc12 | 90 | 100 | 85 | 30 | 25 | 100
COc1cc2c(cc1O)oc(=O)c1cc(C(C)=O)ccc12 | 100 | 90 | 85 | 60 | 10 | 90
COc1cc2c(cc1O)CC[C@@H]1[C@@H]2CC[C@]2(C)[C@@H](O)CC[C@@H]12 [2-METHOXYESTRADIOL] | 100 | 100 | 60 | 25 |  | 25
